In ChEMBL document CHEMBL1157791, “Discovery of GSK1070916, a potent and selective inhibitor of Aurora B/C kinase” (J Med Chem, 2010):
Activity calls are given as the source filed them. No cut-off for these calls is given here.

What was measured:
[1] = target: T1, Aurora kinase A (Homo sapiens, UniProt O14965); experiment: Inhibition of human Aurora A
T1 sequence (O14965 whole entry): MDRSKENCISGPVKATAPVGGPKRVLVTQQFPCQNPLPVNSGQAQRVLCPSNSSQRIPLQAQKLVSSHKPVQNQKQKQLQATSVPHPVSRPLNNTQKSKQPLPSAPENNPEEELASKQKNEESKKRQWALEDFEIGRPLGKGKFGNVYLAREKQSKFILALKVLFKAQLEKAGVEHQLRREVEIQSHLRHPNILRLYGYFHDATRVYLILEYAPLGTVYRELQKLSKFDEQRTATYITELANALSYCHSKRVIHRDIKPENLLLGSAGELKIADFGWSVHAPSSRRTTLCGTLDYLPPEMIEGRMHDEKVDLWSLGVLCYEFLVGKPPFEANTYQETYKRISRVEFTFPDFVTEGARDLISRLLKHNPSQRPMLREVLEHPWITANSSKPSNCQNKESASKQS

[2] = tested on: A549; experiment: Selectivity ratio of EC50 for human A549 cells in presence of 70% human serum albumin to EC50 for human A549 cells in absence of 70% human serum albumin; format: functional
[3] = target: Aurora kinase B (Homo sapiens, UniProt Q96GD4); experiment: Inhibition of human Aurora B by in vitro inhibition assay
[4] = tested on: A549; experiment: Antiproliferative activity against human A549 cells after 6 to 7 days by celltiter-glo luminescence assay in absence of 70% human serum albumin; format: functional, cell-based
[5] = species: Homo sapiens; experiment: Selectivity ratio of IC50 for human Aurora A to IC50 for human Aurora B
[6] = target: T2, Aurora kinase C (Homo sapiens, UniProt Q9UQB9); experiment: Competitive inhibition of Aurora C ATP binding site
T2 sequence (Q9UQB9 whole entry): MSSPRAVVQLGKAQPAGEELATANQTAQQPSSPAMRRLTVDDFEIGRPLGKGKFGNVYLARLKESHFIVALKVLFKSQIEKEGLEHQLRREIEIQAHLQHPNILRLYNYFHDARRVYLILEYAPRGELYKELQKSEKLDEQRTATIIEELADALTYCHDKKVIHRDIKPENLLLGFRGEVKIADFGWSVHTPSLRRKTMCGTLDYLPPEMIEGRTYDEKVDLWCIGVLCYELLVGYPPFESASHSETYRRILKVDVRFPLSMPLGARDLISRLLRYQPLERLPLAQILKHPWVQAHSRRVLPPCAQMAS

[7] = target: Hepatocyte growth factor receptor (Homo sapiens, UniProt P08581); experiment: Inhibition of MET
[8] = target: Tyrosine-protein kinase Lck (Homo sapiens) (UniProt P06239); experiment: Inhibition of LCK
[9] = Inhibition of ROCK
Outline: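 Part of a 328 human protein and lipid kinase selectivity panel run as in vitro activity or binding assays.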

Chain of Aurora kinase B (Q96GD4 whole entry): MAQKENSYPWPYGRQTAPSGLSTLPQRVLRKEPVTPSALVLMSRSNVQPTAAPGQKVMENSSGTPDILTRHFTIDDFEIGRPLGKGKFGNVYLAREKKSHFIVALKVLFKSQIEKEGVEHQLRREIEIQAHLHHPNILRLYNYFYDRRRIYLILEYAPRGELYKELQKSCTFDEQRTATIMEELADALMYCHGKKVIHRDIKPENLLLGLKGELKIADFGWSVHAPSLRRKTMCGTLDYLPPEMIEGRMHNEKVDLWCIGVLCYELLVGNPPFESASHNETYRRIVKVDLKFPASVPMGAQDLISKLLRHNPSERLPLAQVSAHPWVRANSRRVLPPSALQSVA
Chain of Hepatocyte growth factor receptor (P08581 whole entry): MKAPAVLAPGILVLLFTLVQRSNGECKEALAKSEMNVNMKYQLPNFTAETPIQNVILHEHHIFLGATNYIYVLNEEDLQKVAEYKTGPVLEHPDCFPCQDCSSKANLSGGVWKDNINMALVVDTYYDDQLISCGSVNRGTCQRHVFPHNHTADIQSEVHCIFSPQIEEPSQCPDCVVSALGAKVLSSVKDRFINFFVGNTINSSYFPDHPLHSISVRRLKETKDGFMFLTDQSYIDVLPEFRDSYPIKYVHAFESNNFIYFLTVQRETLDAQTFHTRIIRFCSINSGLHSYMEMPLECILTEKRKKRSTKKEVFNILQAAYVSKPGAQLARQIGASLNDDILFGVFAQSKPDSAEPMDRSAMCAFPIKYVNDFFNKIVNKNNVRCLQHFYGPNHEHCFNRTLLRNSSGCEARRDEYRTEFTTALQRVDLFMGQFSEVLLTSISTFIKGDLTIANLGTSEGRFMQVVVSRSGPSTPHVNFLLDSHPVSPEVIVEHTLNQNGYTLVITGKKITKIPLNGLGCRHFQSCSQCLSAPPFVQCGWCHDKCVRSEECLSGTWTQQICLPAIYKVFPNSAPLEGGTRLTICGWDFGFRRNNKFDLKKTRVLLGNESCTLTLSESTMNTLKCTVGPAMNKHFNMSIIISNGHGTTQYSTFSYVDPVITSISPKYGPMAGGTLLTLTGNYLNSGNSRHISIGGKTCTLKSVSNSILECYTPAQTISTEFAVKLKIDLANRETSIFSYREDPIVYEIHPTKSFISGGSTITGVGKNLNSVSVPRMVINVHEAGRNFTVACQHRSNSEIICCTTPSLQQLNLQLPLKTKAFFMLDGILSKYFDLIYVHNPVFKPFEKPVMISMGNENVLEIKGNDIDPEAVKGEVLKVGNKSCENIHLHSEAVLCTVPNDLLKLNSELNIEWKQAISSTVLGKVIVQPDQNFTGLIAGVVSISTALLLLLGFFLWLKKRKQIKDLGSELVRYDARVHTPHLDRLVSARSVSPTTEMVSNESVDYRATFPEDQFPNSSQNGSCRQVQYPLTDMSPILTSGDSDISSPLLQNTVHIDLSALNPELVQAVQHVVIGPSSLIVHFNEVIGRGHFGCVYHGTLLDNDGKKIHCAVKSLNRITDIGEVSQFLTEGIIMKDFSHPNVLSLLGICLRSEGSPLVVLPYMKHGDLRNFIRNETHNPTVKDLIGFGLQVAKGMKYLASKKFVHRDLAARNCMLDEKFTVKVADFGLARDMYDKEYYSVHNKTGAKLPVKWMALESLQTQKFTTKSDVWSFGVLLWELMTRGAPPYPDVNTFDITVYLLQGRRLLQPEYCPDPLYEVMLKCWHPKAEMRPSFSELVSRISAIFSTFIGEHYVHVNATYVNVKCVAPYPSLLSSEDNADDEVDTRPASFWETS
Chain of Tyrosine-protein kinase Lck (Homo sapiens) (P06239 2-509 limits assumed): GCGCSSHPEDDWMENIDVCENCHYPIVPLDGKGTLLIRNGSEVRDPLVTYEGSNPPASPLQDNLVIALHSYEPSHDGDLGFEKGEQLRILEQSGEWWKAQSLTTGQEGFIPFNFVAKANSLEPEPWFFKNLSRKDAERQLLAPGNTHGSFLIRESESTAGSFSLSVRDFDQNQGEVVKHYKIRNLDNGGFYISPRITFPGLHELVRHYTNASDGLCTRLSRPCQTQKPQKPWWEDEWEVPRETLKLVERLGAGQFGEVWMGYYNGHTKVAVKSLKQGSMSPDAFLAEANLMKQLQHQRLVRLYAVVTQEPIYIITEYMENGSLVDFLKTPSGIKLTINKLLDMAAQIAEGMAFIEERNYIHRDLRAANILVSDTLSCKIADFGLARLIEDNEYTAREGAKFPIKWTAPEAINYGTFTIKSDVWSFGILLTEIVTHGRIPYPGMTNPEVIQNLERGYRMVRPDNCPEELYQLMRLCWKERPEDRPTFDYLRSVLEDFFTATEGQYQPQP

SMILES	IC50 [1] [nM]	Ratio EC50 [2]	IC50 [3] [nM]	EC50 [4] [nM]	Ratio IC50 [5]	IC50 [6] [nM]	inhibition [7]	inhibition [8]	inhibition [9]
CCn1cc(-c2ccnc3[nH]c(-c4ccc(NC(C)=O)cc4)cc23)c(-c2ccc(NC(=O)Nc3ccccc3)cc2)n1	62	10	44	110					
CCn1cc(-c2ccnc3[nH]c(-c4ccc(CN(C)C)cc4)cc23)c(-c2ccc(NC(=O)N(C)C)cc2)n1	514		3.6	6	156				
CCn1cc(-c2ccnc3[nH]c(C(=O)NCCN4CCN(C)CC4)cc23)c(-c2ccc(NC(=O)Nc3ccccc3)cc2)n1	203	10	5	417					
CCn1cc(-c2ccnc3[nH]c(CNCCCN4CCN(C)CC4)cc23)c(-c2ccc(NC(=O)Nc3ccccc3)cc2)n1	5110	10	83	> 20000					
CCn1cc(-c2ccnc3[nH]c(-c4ccc(CN5CCOCC5)cc4)cc23)c(-c2ccc(NC(=O)Nc3ccccc3)cc2)n1	59	10	66	17					
CCn1cc(-c2ccnc3[nH]c(CN(C)C)cc23)c(-c2ccc(NC(=O)Nc3ccccc3)cc2)n1	1700	10	58	4390					
O=C(Nc1ccccc1)Nc1ccc(-c2nn(CC(O)CO)cc2-c2ccnc3[nH]ccc23)cc1 (configuration not stated)	377		1	9610					
CCNC(=O)Nc1ccc(-c2nn(CC)cc2-c2ccnc3[nH]c(-c4ccc(CN5CCCC5)cc4)cc23)cc1	42		1.5	8					
CCn1cc(-c2ccnc3[nH]c(-c4cccc(CN5CCOCC5)c4)cc23)c(-c2ccc(NC(=O)N(C)C)cc2)n1	495		4.7	18					
CCn1ncc(-c2ccnc3[nH]ccc23)c1-c1ccc(NC(=O)Nc2ccccc2)cc1	5600		25	1590					
CCN(CCCOc1ccc2c(Nc3cc(CC(=O)Nc4cccc(F)c4)n[nH]3)ncnc2c1)CCOP(=O)(O)O [BARASERTIB]						17			
O=C(Nc1ccccc1)Nc1ccc(-c2n[nH]cc2-c2ccnc3[nH]ccc23)cc1	3850		32	12800					
O=C(Nc1ccccc1)Nc1ccc(-c2nn(CC(F)(F)F)cc2-c2ccnc3[nH]ccc23)cc1	2150		16	326					
CCn1cc(-c2ccnc3[nH]c(-c4cccc(NC(C)=O)c4)cc23)c(-c2ccc(NC(=O)Nc3ccccc3)cc2)n1	126	10	44	156					
CCNC(=O)Nc1ccc(-c2nn(CC)cc2-c2ccnc3[nH]c(-c4ccc(CN(C)C)cc4)cc23)cc1	39		1.7	6					
CCNC(=O)Nc1ccc(-c2nn(CC)cc2-c2ccnc3[nH]c(-c4cccc(CN(C)C)c4)cc23)cc1	128		3	12	42				
O=C(Nc1ccccc1)Nc1ccc(-c2nn(CCO)cc2-c2ccnc3[nH]ccc23)cc1	792		3	2630					
O=C(Nc1ccccc1)Nc1ccc(-c2nn(CCCO)cc2-c2ccnc3[nH]ccc23)cc1	969		2	779					
CCn1cc(-c2ccnc3[nH]ccc23)c(-c2ccc(NC(=O)N(C)C)cc2)n1	> 10000								
CCn1cc(-c2ccnc3[nH]c(C(=O)NCCCN4CCN(C)CC4)cc23)c(-c2ccc(NC(=O)Nc3ccccc3)cc2)n1	228	10	8	638					
CCNC(=O)Nc1ccc(-c2nn(CC)cc2-c2ccnc3[nH]c(-c4cccc(CN5CCOCC5)c4)cc23)cc1	70		5	26					
CCn1cc(-c2ccnc3[nH]c(CNCCN4CCOCC4)cc23)c(-c2ccc(NC(=O)Nc3ccccc3)cc2)n1	2440	10	22	2860					

SMILES	IC50 [1] [nM]	Ratio EC50 [2]	IC50 [3] [nM]	EC50 [4] [nM]	Ratio IC50 [5]	IC50 [6] [nM]	inhibition [7]	inhibition [8]	inhibition [9]
CCn1cc(-c2ccnc3[nH]c(CNCCS(C)(=O)=O)cc23)c(-c2ccc(NC(=O)Nc3ccccc3)cc2)n1	579	10	24	11500					
O=C(Nc1ccccc1)Nc1ccc(-c2nn(CC(=O)N3CCOCC3)cc2-c2ccnc3[nH]ccc23)cc1	6810		85	> 20000					
CCn1cc(-c2ccnc3[nH]c(-c4cccc(CN5CCCC5)c4)cc23)c(-c2ccc(NC(=O)N(C)C)cc2)n1	366		2.1	7					
CCn1cc(-c2ccnc3[nH]c(-c4ccc(CN(C)C)cc4C)cc23)c(-c2ccc(NC(=O)Nc3ccccc3)cc2)n1	42	10	26	16					
CCn1cc(-c2ccnc3[nH]c(-c4cccc(CN5CCOCC5)c4)cc23)c(-c2ccc(NC(=O)Nc3ccccc3)cc2)n1	94	10	57	30					
CCn1cc(-c2ccnc3[nH]c(-c4ccc(CN(C)C)cc4)cc23)c(-c2ccc(NC(=O)Nc3ccccc3)cc2)n1	45	10	23	8					
CC(C)(C)n1cc(-c2ccnc3[nH]ccc23)c(-c2ccc(NC(=O)Nc3ccccc3)cc2)n1	8160		50	476					
CCn1cc(-c2ccnc3[nH]c(-c4cccc(CN(C)C)c4)cc23)c(-c2ccc(NC(=O)Nc3ccccc3)cc2)n1	53	10	20	14	3		Active	Active	Active
CCNC(=O)Nc1ccc(-c2nn(CC)cc2-c2ccnc3[nH]c(-c4cccc(CN5CCCC5)c4)cc23)cc1	58		1.4	9					
NC(=O)Cn1cc(-c2ccnc3[nH]ccc23)c(-c2ccc(NC(=O)Nc3ccccc3)cc2)n1	5680		64	> 20000					
CCNC(=O)Cn1cc(-c2ccnc3[nH]ccc23)c(-c2ccc(NC(=O)Nc3ccccc3)cc2)n1	3390		64	> 20000					
CC(C)(C)n1ncc(-c2ccnc3[nH]ccc23)c1-c1ccc(NC(=O)Nc2ccccc2)cc1	5770		40	890					
CCNC(=O)Nc1ccc(-c2nn(CC)cc2-c2ccnc3[nH]c(-c4ccc(CN5CCOCC5)cc4)cc23)cc1	23		4.7	12					
CCn1cc(-c2ccnc3[nH]c(-c4ccc(CN5CCCC5)cc4)cc23)c(-c2ccc(NC(=O)N(C)C)cc2)n1	414		4.5	6					
CCn1cc(-c2ccnc3[nH]c(-c4ccc(CN5CCOCC5)cc4)cc23)c(-c2ccc(NC(=O)N(C)C)cc2)n1	250		8.1	9					
CCn1cc(-c2ccnc3[nH]c(-c4cccc(CN5CCCC5)c4)cc23)c(-c2ccc(NC(=O)Nc3ccccc3)cc2)n1	22	10	11	12					
CCn1cc(-c2ccnc3[nH]c(CNCCN(C)C)cc23)c(-c2ccc(NC(=O)Nc3ccccc3)cc2)n1	5480	10	276						
CCn1cc(-c2ccnc3[nH]c(CNCCO)cc23)c(-c2ccc(NC(=O)Nc3ccccc3)cc2)n1	2820	10	46	18600					
CCn1cc(-c2ccnc3[nH]c(-c4cc(CN(C)C)ccc4C)cc23)c(-c2ccc(NC(=O)Nc3ccccc3)cc2)n1	113	10	60	174					
O=C(Nc1ccccc1)Nc1ccc(-c2nn(CC3CCCO3)cc2-c2ccnc3[nH]ccc23)cc1 (configuration not stated)	6190		97						
CCn1cc(-c2ccnc3[nH]c(C(=O)NCCN4CCOCC4)cc23)c(-c2ccc(NC(=O)Nc3ccccc3)cc2)n1	197	10	5	200					
